For one assay, the system named is HL-60. Kind of assay: Cytotoxicity against human HL60 cells after 72 hrs by MTT assay. The class given is functional, cell-based. The following applies: HL-60, 72 h. In outline:
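Leukemia cells seeded in 96-well plates and exposed in triplicate to graded compound concentrations for 72 h at 37 °C. Viability was read by MTT. IC50 was derived by the Logit method from at least three independent experiments.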

The test system of a further assay is KB. Kind of assay: Cytotoxicity against human KB cells after 72 hrs by MTT assay. Type of assay: functional, cell-based.
Another assay relates to MDA-MB-231. Kind of assay: Cytotoxicity against human MDA-MB-231 cells after 72 hrs by MTT assay. The class given is functional, cell-based. The following applies: MDA-MB-231, 72 h.
For assay [1], the target named is DNA topoisomerase 2-alpha (Homo sapiens) (UniProt P11388). Kind of assay: Inhibition of DNA topoisomerase 2 alpha assessed as ATP-dependent decatenation of DNA in cell free system.

Structures are written as SMILES. Activity calls are given as the source filed them. No cut-off for these calls is given here.

Chain of DNA topoisomerase 2-alpha (Homo sapiens) (P11388 whole entry): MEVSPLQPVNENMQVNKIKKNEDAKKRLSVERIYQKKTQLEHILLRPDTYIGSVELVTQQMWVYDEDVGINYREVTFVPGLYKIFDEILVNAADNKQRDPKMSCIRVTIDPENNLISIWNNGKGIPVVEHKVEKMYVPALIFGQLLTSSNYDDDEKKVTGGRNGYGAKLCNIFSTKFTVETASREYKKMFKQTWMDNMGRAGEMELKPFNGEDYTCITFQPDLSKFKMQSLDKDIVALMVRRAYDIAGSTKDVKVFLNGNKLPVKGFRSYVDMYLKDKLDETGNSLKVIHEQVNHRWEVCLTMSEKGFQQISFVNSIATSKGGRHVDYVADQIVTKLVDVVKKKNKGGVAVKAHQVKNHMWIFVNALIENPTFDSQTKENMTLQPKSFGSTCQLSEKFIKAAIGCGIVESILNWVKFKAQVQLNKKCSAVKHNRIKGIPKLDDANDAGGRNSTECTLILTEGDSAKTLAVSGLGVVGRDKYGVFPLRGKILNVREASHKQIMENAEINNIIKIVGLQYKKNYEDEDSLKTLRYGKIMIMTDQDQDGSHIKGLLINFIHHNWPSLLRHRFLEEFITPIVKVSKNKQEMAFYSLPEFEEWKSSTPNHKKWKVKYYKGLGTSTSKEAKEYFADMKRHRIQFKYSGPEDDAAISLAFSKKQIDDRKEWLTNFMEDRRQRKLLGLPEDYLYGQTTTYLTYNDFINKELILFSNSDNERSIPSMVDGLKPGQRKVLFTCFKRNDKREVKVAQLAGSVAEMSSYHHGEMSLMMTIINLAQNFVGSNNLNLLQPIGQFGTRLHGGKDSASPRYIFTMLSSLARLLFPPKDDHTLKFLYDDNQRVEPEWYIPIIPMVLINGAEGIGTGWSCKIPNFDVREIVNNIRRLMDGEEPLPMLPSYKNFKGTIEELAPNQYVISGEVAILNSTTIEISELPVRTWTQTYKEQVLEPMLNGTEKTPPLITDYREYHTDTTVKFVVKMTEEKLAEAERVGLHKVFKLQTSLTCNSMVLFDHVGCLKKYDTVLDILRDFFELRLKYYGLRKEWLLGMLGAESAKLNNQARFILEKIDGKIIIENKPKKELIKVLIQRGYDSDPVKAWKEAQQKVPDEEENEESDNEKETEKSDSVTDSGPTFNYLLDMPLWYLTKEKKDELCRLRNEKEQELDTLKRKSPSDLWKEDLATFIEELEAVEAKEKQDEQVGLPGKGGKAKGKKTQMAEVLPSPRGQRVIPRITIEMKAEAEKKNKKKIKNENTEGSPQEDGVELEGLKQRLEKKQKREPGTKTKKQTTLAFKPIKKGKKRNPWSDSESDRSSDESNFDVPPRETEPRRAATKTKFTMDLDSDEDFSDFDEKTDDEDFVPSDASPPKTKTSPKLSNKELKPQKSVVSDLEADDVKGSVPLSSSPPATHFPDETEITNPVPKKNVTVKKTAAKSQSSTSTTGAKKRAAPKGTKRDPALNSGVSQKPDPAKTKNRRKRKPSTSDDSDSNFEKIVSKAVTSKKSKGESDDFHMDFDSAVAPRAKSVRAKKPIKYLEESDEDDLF

For the compound `Cc1cc(O)c2c(c1)C(=O)c1cc(O)cc(O)c1C2=O` [EMODIN], the IC50 in the assay on HL-60, with KB and in the assay with MDA-MB-231 was greater than 20 µM each time.
As to `CC(=O)O[C@@H]1[C@@H](O)[C@@H](O)[C@H](Oc2cc(O)c3c(c2)C(=O)c2cc(C)cc(O)c2C3=O)O[C@H]1C`, the IC50 with HL-60 is greater than 20 µM; in the assay on KB, greater than 20 µM; with MDA-MB-231, 7.9 µM. Moreover, the inhibition entry in assay [1] is “Active”.
For the compound `CCCC(=O)O[C@@H]1[C@@H](O)[C@H](C)O[C@@H](Oc2cc(O)c3c(c2)C(=O)c2cc(C)cc(O)c2C3=O)[C@@H]1OC(=O)CCC`, the IC50 in the assay with HL-60, in the assay on KB and in the assay with MDA-MB-231 was greater than 20 µM throughout.
As for `CC(=O)O[C@@H]1[C@@H](OC(C)=O)[C@@H](O)[C@H](Oc2cc(O)c3c(c2)C(=O)c2cc(C)cc(O)c2C3=O)O[C@H]1C`, the IC50 in the assay with HL-60 is greater than 20 µM; with KB it was greater than 20 µM; in the assay with MDA-MB-231, 1.2 µM.
Take `CC(=O)OC1c2cc(C)cc(O)c2C(=O)c2c(O)cc(O[C@@H]3O[C@@H](C)[C@H](O)[C@@H](OC(C)=O)[C@H]3OC(C)=O)cc21` (mixture of isomers): the IC50 with HL-60 was found to be 0.8 µM; in the assay on KB, 0.3 µM; with MDA-MB-231, 0.4 µM.
With `COc1cc(C)cc2c1C(=O)c1c(OC)cc(O[C@@H]3O[C@@H](C)[C@H](O)[C@@H](OC(C)=O)[C@H]3OC(C)=O)cc1C2=O`, the IC50 in the assay with HL-60, in the assay on KB and with MDA-MB-231 was greater than 20 µM in each case.
Consider `CC(=O)Oc1cc(C)cc2c1C(=O)c1c(OC(C)=O)cc(O[C@@H]3O[C@@H](C)[C@H](OC(C)=O)[C@@H](OC(C)=O)[C@H]3OC(C)=O)cc1C2OC(C)=O` (mixture of isomers), for which the IC50 in the assay with HL-60 amounted to 1.5 µM; in the assay on KB it was 1.1 µM; in the assay with MDA-MB-231 it was 1.7 µM. Moreover, the inhibition result in assay [1] is “Active”.
In the case of `CC(=O)O[C@@H]1[C@@H](O)[C@H](C)O[C@@H](Oc2cc(O)c3c(c2)C(=O)c2cc(C)cc(O)c2C3=O)[C@@H]1OC(C)=O`, the IC50 with HL-60 was 3.6 µM; in the assay with KB it was 1.1 µM; in the assay with MDA-MB-231, greater than 20 µM. Further, the inhibition result in assay [1] is “Active”.
Regarding `CC(=O)O[C@@H]1[C@@H](O[C@@H]2O[C@@H](C)[C@H](O)[C@@H](OC(C)=O)[C@H]2OC(C)=O)[C@H](C)O[C@@H](Oc2cc(O)c3c(c2)C(=O)c2cc(C)cc(O)c2C3=O)[C@@H]1OC(C)=O`, the IC50 in the assay with HL-60 is 11.8 µM; in the assay on KB, 8.3 µM; with MDA-MB-231, greater than 20 µM. Also, in assay [1], the inhibition result was “Active”.
Turning to `CC(=O)O[C@@H]1[C@@H](O)[C@@H](OC(C)=O)[C@H](Oc2cc(O)c3c(c2)C(=O)c2cc(C)cc(O)c2C3=O)O[C@H]1C`, the IC50 with HL-60, in the assay with KB and in the assay with MDA-MB-231 was greater than 20 µM throughout.

These data come from ChEMBL document CHEMBL1177676, “Synthesis and biological evaluation of cytotoxic activity of novel anthracene L-rhamnopyranosides” (Bioorg Med Chem, 2010).
